Results reported in ChEMBL document CHEMBL4385592, “4-Imidazo[2,1-b]thiazole-1,4-DHPs and neuroprotection: preliminary study in hits searching” (Eur J Med Chem, 2019).

Assays:
[1] = test system: Right cardiac atrium; experiment: Negative chronotropic activity in guinea pig right atrium assessed as decrease in atrial rate at 5 x 10^-6 M relative to control; parameters: scale not given: the % may be the effect or the level left; details: 5 µM
[2] = test system: Right cardiac atrium; experiment: Negative chronotropic activity in guinea pig spontaneously beating right atrium assessed as decrease in atrial rate at 10^-5 M relative to control; assay type: ADME, tissue-based, Cavia porcellus; parameters: scale not given: the % may be the effect or the level left; details: 10 µM
[3] = test system: Left cardiac atrium (Cavia porcellus); experiment: Negative inotropic activity in guinea pig left atrium assessed as decrease in developed tension
[4] = test system: Left cardiac atrium; experiment: Negative inotropic activity in guinea pig left atrium assessed as decrease in developed tension at 0.001 to 100 uM relative to control; assay type: ADME, tissue-based; details: Cavia porcellus
[5] = biological target: T1, Voltage-gated L-type calcium channel (Homo sapiens, UniProt Q13936+Q13698+Q01668+O60840); experiment: (§1) Inhibition of voltage-dependent L-type calcium channel in human U373MG cells assessed as protection against oxygen glucose deprivation/reperfusion-induced injury by measuring recovery of cell viability at 20 uM administered at onset of reperfusion period measured after 16 hrs by alamar blue assay relative to control; assay type: cell-based
How it was run: (§2)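 U-373 MG astrocytoma cells seeded at 30000 cells/ml and grown 24 or 48 h (37 °C/5% CO2). OGD: 24 h at 37 °C in glucose-free DMEM pre-bubbled with 95% N2/5% CO2, in a sealed nitrogen-flushed chamber. Then 16 h reperfusion in normal medium; compounds added at reperfusion, diluted from DMSO stock (DMSO ≤0.1%). Viability by alamarBlue, 4 h at 37 °C, fluorescence ex 530–560/em 590 nm. Expressed as % recovery from injury, mean ± S.E. of ≥3 experiments in sixuplicate.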

[6] = test system: Aorta; experiment: Inhibition of calcium-induced contraction in K+-depolarized guinea pig aortic strips at 10^-4 M relative to control; assay type: tissue-based; details: Cavia porcellus
[7] = biological target: T2, Voltage-gated L-type calcium channel (Rattus norvegicus, UniProt P22002+Q02485+P27732); experiment: as §1, with “Wistar rat brain slices” for “human U373MG cells”, “LDH release” for “cell viability”, “90 mins” for “16 hrs”, “spectrophotometric” for “alamar blue”; parameters: scale not given: the % may be the effect or the level left; details: 1.5 h
[8] = biological target: T1, Voltage-gated L-type calcium channel; experiment: Inhibition of voltage-dependent L-type calcium channel in human SH-SY5Y cells assessed as protection against glutamate-induced excitotoxicity by measuring recovery of cell viability at 1 uM measured after 24 hrs by alamar blue-based fluorescence method relative to control
[9] = biological target: T2, Voltage-gated L-type calcium channel; experiment: as §1, with “Wistar rat brain slices” for “human U373MG cells”, “edema formation” for “cell viability”, “90 mins” for “16 hrs by alamar blue assay”; parameters: scale not given: the % may be the effect or the level left; details: 1.5 h
[10] = biological target: T1, Voltage-gated L-type calcium channel; experiment: as §1, with “1” for “20”; assay type: cell-based
How it was run: as §2

[11] = biological target: T1, Voltage-gated L-type calcium channel; experiment: Inhibition of voltage-dependent L-type calcium channel in human SH-SY5Y cells assessed as protection against glutamate-induced excitotoxicity by measuring recovery of cell viability at 20 uM measured after 24 hrs by alamar blue-based fluorescence method relative to control
[12] = test system: Left cardiac atrium; experiment: Negative inotropic activity in guinea pig left atrium assessed as decrease in developed tension at 5 x 10^-7 M relative to control; assay type: ADME, tissue-based, Cavia porcellus; parameters: scale not given: the % may be the effect or the level left; details: 0.5 µM
[13] = test system: Right cardiac atrium; experiment: Negative chronotropic activity in guinea pig spontaneously beating right atrium assessed as decrease in atrial rate at 5 x 10^-6 M relative to control; assay type: ADME, tissue-based, Cavia porcellus; parameters: scale not given: the % may be the effect or the level left; details: 5 µM
[14] = test system: Right cardiac atrium; experiment: Negative chronotropic activity in guinea pig spontaneously beating right atrium assessed as decrease in atrial rate; assay type: tissue-based; details: Cavia porcellus
[15] = test system: Left cardiac atrium; experiment: Negative inotropic activity in guinea pig left atrium assessed as decrease in developed tension at 5 x 10^-6 M relative to control; assay type: ADME, tissue-based, Cavia porcellus; parameters: scale not given: the % may be the effect or the level left; details: 5 µM
[16] = Selectivity ratio of EC50 for negative chronotropic activity in guinea pig spontaneously beating right atrium to EC50 for negative inotropic activity in guinea pig left atrium; assay type: ADME, tissue-based, Cavia porcellus
[17] = test system: Left cardiac atrium; experiment: Negative inotropic activity in guinea pig left atrium assessed as decrease in developed tension at 10^-5 M relative to control; parameters: scale not given: the % may be the effect or the level left; details: 10 µM
[18] = test system: Right cardiac atrium; experiment: Negative inotropic activity in guinea pig right atrium assessed as decrease in developed tension at 5 x 10^-5 M relative to control; assay type: ADME, tissue-based, Cavia porcellus; parameters: scale not given: the % may be the effect or the level left; details: 50 µM
[19] = test system: Aorta; experiment: Inhibition of calcium-induced contraction in K+-depolarized guinea pig aortic strips at 10^-5 M relative to control; assay type: tissue-based; details: Cavia porcellus
[20] = test system: Right cardiac atrium; experiment: Negative chronotropic activity in guinea pig spontaneously beating right atrium assessed as decrease in atrial rate at 10^-4 M relative to control; assay type: ADME, tissue-based, Cavia porcellus; parameters: scale not given: the % may be the effect or the level left; details: 100 µM
[21] = test system: Right cardiac atrium; experiment: Negative inotropic activity in guinea pig right atrium assessed as decrease in developed tension at 10^-4 M relative to control; assay type: ADME, tissue-based, Cavia porcellus; parameters: scale not given: the % may be the effect or the level left; details: 100 µM
[22] = test system: Left cardiac atrium; experiment: Negative inotropic activity in guinea pig left atrium assessed as decrease in developed tension at 10^-4 M relative to control; assay type: ADME, tissue-based, Cavia porcellus; parameters: scale not given: the % may be the effect or the level left; details: 100 µM
[23] = test system: Right cardiac atrium; experiment: Negative chronotropic activity in guinea pig spontaneously beating right atrium assessed as decrease in atrial rate at 10^-6 M relative to control; assay type: ADME, tissue-based, Cavia porcellus; parameters: scale not given: the % may be the effect or the level left; details: 1 µM
[24] = test system: Right cardiac atrium; experiment: Negative inotropic activity in guinea pig right atrium assessed as decrease in developed tension at 10^-7 M relative to control; assay type: ADME, tissue-based, Cavia porcellus; parameters: scale not given: the % may be the effect or the level left; details: 0.1 µM
[25] = test system: Right cardiac atrium; experiment: Negative chronotropic activity in guinea pig spontaneously beating right atrium assessed as decrease in atrial rate at 5 x 10^-7 M relative to control; assay type: ADME, tissue-based, Cavia porcellus; parameters: scale not given: the % may be the effect or the level left; details: 0.5 µM
[26] = test system: Left cardiac atrium; experiment: Negative inotropic activity in guinea pig left atrium assessed as decrease in developed tension at 5 x 10^-5 M relative to control; assay type: ADME, tissue-based, Cavia porcellus; parameters: scale not given: the % may be the effect or the level left; details: 50 µM
[27] = test system: Right cardiac atrium; experiment: Negative chronotropic activity in guinea pig spontaneously beating right atrium assessed as decrease in atrial rate at 5 x 10^-5 M relative to control; assay type: tissue-based, Cavia porcellus; parameters: scale not given: the % may be the effect or the level left; details: 50 µM
[28] = test system: Right cardiac atrium; experiment: Negative inotropic activity in guinea pig right atrium assessed as decrease in developed tension at 10^-5 M relative to control; assay type: ADME, tissue-based, Cavia porcellus; parameters: scale not given: the % may be the effect or the level left; details: 10 µM
[29] = test system: Right cardiac atrium; experiment: Negative chronotropic activity in guinea pig spontaneously beating right atrium assessed as decrease in atrial rate at 10^-7 M relative to control; assay type: ADME, tissue-based, Cavia porcellus; parameters: scale not given: the % may be the effect or the level left; details: 0.1 µM

| SMILES | EC50 [3] [nM] | EC50 [4] [nM] | EC50 [14] [nM] | Activity [5] [%] | inhibition at 100 µM [6] [%] | Activity [7] [%] | Activity [8] [%] | Activity [9] [%] | Activity [10] [%] | Activity [11] [%] | Ratio EC50 [16] | further results |
| --- | --- | --- | --- | --- | --- | --- | --- | --- | --- | --- | --- | --- |
| COC(=O)C1=C(C)NC(C)=C(C(=O)OC)C1c1c(-c2cc(Br)c(OC)cc2OC)nc2sccn12 |  | 300 | 1670 | < 5 | 34 |  | < 5 |  | < 5 | < 5 | 25 to 56 | Activity [13]: 74%; Activity [15]: 63% |
| CCOC(=O)C1=C(C)NC(C)=C(C(=O)OCC)C1c1c(-c2ccc(OC(F)(F)F)cc2)nc2sc(Br)cn12 | 1000 | 93 |  | 23.8 |  |  | < 5 |  | 14.2 | 49.8 |  | Activity [2]: 35%; Activity [17]: 62%; Activity [18]: 85%; inhibition at 10 µM [19]: 5% |
| CCOC(=O)C1=C(C)NC(C)=C(C(=O)OCC)C1c1c(-c2ccc([N+](=O)[O-])cc2)nc2sc(Cl)cn12 | 2170 | 1370 |  | 26.1 | 12 |  | < 5 |  | 10.3 | < 5 |  | Activity [20]: 25%; Activity [21]: 79%; Activity [22]: 74% |
| CCOC(=O)C1=C(C)NC(C)=C(C(=O)OCC)C1c1c(-c2ccc(Cl)cc2)nc2sccn12 | 19 | 97 |  | < 5 | 43 |  | 6.8 |  | < 5 | 44.4 |  | Activity [24]: 79%; Activity [25]: 38%; Activity [22]: 61% |
| COC(=O)C1=C(C)NC(C)=C(C(=O)OC)C1c1ccccc1[N+](=O)[O-] [NIFEDIPINE] |  |  | 39 | 73.7 |  |  | 55 |  | 34.4 | 101.6 |  | Activity [29]: 85%; Activity ([17]; Left cardiac atrium): 97%; Activity ([7]; Brain): 72.3%; Activity ([9]; Brain): 95.7% |

The next lines start with results.

| EC50 [3] [nM] | EC50 [4] [nM] | EC50 [14] [nM] | SMILES | Activity [5] [%] | inhibition at 100 µM [6] [%] | Activity [7] [%] | Activity [8] [%] | Activity [9] [%] | Activity [10] [%] | Activity [11] [%] | Ratio EC50 [16] | further results |
| --- | --- | --- | --- | --- | --- | --- | --- | --- | --- | --- | --- | --- |
| 77 | 24 |  | CCOC(=O)C1=C(C)NC(C)=C(C(=O)OCC)C1c1c(-c2ccc([N+](=O)[O-])cc2)nc2sc(F)cn12 | 28.5 | 13 | 23.3 | 28.8 | 76.4 | 22.2 | 51.1 |  | Activity [1]: 67%; Activity [2]: 20%; Activity [12]: 78% |
|  | 26 | 120 | CCOC(=O)C1=C(C)NC(C)=C(C(=O)OCC)C1c1c(-c2cc(OC)ccc2OC)nc2sc(Br)cn12 | 29.32 | 22 | < 5 | < 5 | < 5 | < 5 | 57.6 | < 10 | Activity [15]: 69%; Activity [23]: 94% |
|  | 21 | 100 | CCOC(=O)C1=C(C)NC(C)=C(C(=O)OCC)C1c1c(-c2ccc(F)c(F)c2)nc2sccn12 | < 5 | 14 | 20.5 | 37.4 | 80.5 | < 5 | 50.7 | < 10 | Activity [23]: 77%; Activity [12]: 83% |
| 220 | 81 |  | CCOC(=O)C1=C(C)NC(C)=C(C(=O)OCC)C1c1c(-c2cc([N+](=O)[O-])c(Cl)cc2Cl)nc2sc(Cl)cn12 | 15.4 | 17 |  | 40.8 |  | 16.5 | 40.7 |  | Activity [26]: 86%; Activity [27]: 37%; Activity [28]: 82% |
